Laboratory results as given in ChEMBL document CHEMBL1125497, “Synthesis and anticonvulsant activity of enaminones” (J Med Chem, 1992).

Legend:
[1] = Dose producing neurotoxic effects in 50% of the CF1 mice after intraperitoneal administration.; format: functional; conditions: Mus musculus, ip; read-out: ED50 (the source's name)
Outline: (§1)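 Phase II quantification in CF1 male mice (ca. 24–34 g), dosing ip or po in 0.5% methylcellulose suspension. ED50 is protection from tonic hind limb extension in MES. TD50 is rotorod neurotoxicity. Both were read at time of peak effect and derived by Litchfield–Wilcoxon with 95% confidence limits.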

[2] = Antiepileptic activity in male CF1 mice 30 min after administration measured in neurological toxicity (Tox) test at a dose of 300 mg/kg (no. of animals treated /protected); activity value is 4/4; format: functional, Mus musculus
[3] = Antiepileptic activity in male CF1 mice 30 min after administration measured in neurological toxicity (Tox) test at a dose of 100 mg/kg (no. of animals treated /protected); activity value is 1/8; format: functional, Mus musculus
[4] = Antiepileptic activity in male CF1 mice 4 hr after administration measured in maximum electroshock seizure(MES) test at a dose of 300 mg/kg (no. of animals treated /protected); activity value is 1/1; format: functional, Mus musculus
[5] = Antiepileptic activity in male CF1 mice 0.25 hr after oral administration measured in neurological toxicity (Tox) test at a dose of 10 mg/kg (no. of animals treated /protected); activity value is 0/4; format: functional, Mus musculus
[6] = Antiepileptic activity in male CF1 mice 0.5 hr after oral administration measured in maximum electroshock seizure(MES) test at a dose of 10 mg/kg (no. of animals treated /protected); activity value is 4/4; format: functional, Mus musculus
[7] = Antiepileptic activity in male CF1 mice 1.00 hours after oral administration measured in neurological toxicity (Tox) test at a dose of 6 mg/kg (no. of animals treated /protected); activity value is 0/4; format: functional, Mus musculus
[8] = Antiepileptic activity in male CF1 mice 1 hr after oral administration measured in maximum electroshock seizure(MES) test at a dose of 6 mg/kg (no. of animals treated /protected); activity value is 1/4; format: functional, Mus musculus
[9] = Antiepileptic activity in male CF1 mice 1 hr after oral administration measured in maximum electroshock seizure(MES) test at a dose of 6 mg/kg (no. of animals treated /protected); activity value is 2/4; format: functional, Mus musculus
[10] = Antiepileptic activity in male CF1 mice 1 hr after oral administration measured in neurological toxicity (Tox) test at a dose of 10 mg/kg (no. of animals treated /protected); activity value is 0/4; format: functional, Mus musculus
[11] = Antiepileptic activity in male CF1 mice 2.00 hours after oral administration measured in neurological toxicity (Tox) test at a dose of 6 mg/kg (no. of animals treated /protected); activity value is 0/4; format: functional, Mus musculus
[12] = Antiepileptic activity in male CF1 mice 2 hr after oral administration measured in maximum electroshock seizure(MES) test at a dose of 10 mg/kg (no. of animals treated /protected); activity value is 4/4; format: functional, Mus musculus
[13] = Antiepileptic activity in male CF1 mice 4 hr after oral administration measured in maximum electroshock seizure(MES) test at a dose of 10 mg/kg (no. of animals treated /protected); activity value is 3/4; format: functional, Mus musculus
[14] = Antiepileptic activity in male CF1 mice 4 hr after oral administration measured in neurological toxicity (Tox) test at a dose of 10 mg/kg (no. of animals treated /protected); activity value is 0/4; format: functional, Mus musculus
[15] = tested on: Rattus norvegicus; assay: Average seizure score for the rat cornea 0.5 hr after peroral administration of 20 mg/kg of compound; format: functional; conditions: route oral
Outline: (§2)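 Sprague-Dawley rats (85–95 g initial) were kindled with 4 s, 8 mA corneal stimulations (butacaine anesthesia) to 10 consecutive stage 5 seizures. After a vehicle shock and a 2-day shock-free period, test drug was given ip or po and a single shock applied at time of peak effect. Seizures were scored on a modified Racine 0–5 scale. ED50 is the dose reducing severity by 50% (Litchfield–Wilcoxon).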

[16] = tested on: Rattus norvegicus; assay: Average seizure score for the rat cornea 0.5 hr after peroral administration of 30 mg/kg of compound; format: functional; conditions: route oral; outline: as §2
[17] = tested on: Rattus norvegicus; assay: Per oral dose (30 mg/Kg) reducing rat corneal kindling 0.5 hr after administration.; format: functional; outline: as §2
[18] = tested on: Rattus norvegicus; assay: Per oral dose (40 mg/Kg) reducing rat corneal kindling 0.5 hr after administration.; format: functional; outline: as §2
[19] = tested on: Rattus norvegicus; assay: Per oral dose (20 mg/Kg) reducing rat corneal kindling 0.5 hr after administration.; format: functional; outline: as §2
[20] = Dose protecting 50% of the mice from tonic hind limb extension at the time of […] after ip administration.; format: functional; conditions: Mus musculus, Hindlimb; outline: as §1
[21] = Antiepileptic activity in male CF1 mice 30 min after administration measured in maximum electroshock seizure(MES) test at a dose of 100 mg/kg (no. of animals treated /protected); activity value is 2/3; format: functional, Mus musculus
[22] = Dose showing neurotoxicity in 50% of the at the time of peak neurotoxic effect in CF1 MICE after po administration.; format: toxicity, organism-based; conditions: CF1, mouse, in vivo; outline: as §1
[23] = Antiepileptic activity in male CF1 mice 0.25 hr after oral administration measured in neurological toxicity (Tox) test at a dose of 50 mg/kg (no. of animals treated /protected); activity value is 0/4; format: functional, Mus musculus
[24] = Antiepileptic activity in male CF1 mice 0.5 hr after oral administration measured in neurological toxicity (Tox) test at a dose of 50 mg/kg (no. of animals treated /protected); activity value is 0/4; format: functional, Mus musculus
[25] = Antiepileptic activity in male CF1 mice 2 hr after oral administration measured in maximum electroshock seizure(MES) test at a dose of 50 mg/kg (no. of animals treated /protected); activity value is 2/4; format: functional, Mus musculus
[26] = Antiepileptic activity in male CF1 mice 2 hr after oral administration measured in neurological toxicity (Tox) test at a dose of 50 mg/kg (no. of animals treated /protected); activity value is 0/4; format: functional, Mus musculus
[27] = Antiepileptic activity in male CF1 mice 4 hr after oral administration measured in maximum electroshock seizure(MES) test at a dose of 50 mg/kg (no. of animals treated /protected); activity value is 2/4; format: functional, Mus musculus
[28] = tested on: Rattus norvegicus; assay: Average seizure score for the rat cornea 0.5 hr after peroral administration of 75 mg/kg of compound; format: functional; conditions: route oral; outline: as §2
[29] = Protective index was measured as TD50/MES ED50 in mice on ip administration; format: ADME, organism-based; conditions: mouse, in vivo, read-out: PI
Outline: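 Male CF1 mice (ca. 24–34 g), compound given ip as 0.5% methylcellulose suspension. MES ED50 = dose protecting 50% from tonic hind limb extension; TD50 = median neurotoxic dose by rotorod; both at time of peak effect, with confidence limits by Litchfield and Wilcoxon. PI = TD50/MES ED50.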

[30] = tested on: Rattus norvegicus; assay: Per oral dose (75 mg/Kg) reducing rat corneal kindling 0.5 hr after administration.; format: functional; outline: as §2
[31] = tested on: Rattus norvegicus; assay: Per oral dose (60 mg/Kg) reducing rat corneal kindling 0.5 hr after administration.; format: functional; outline: as §2

**Q.** What does the source list for COC(=O)C1C(=O)C=C(Nc2ccc(Cl)cc2)CC1C (stereo unspecified)?
**A.** TD50 [1]: 255 mg/kg; Activity [2]: 4; Activity [3]: 1; Activity [4]: 1; Activity [5]: 0; Activity [6]: 4; Activity [7]: 0; Activity [8]: 1; Activity [9]: 2; Activity [10]: 0; Activity [11]: 0; Activity [12]: 4; Activity [13]: 3; Activity [14]: 0; Average seizure score [15]: 3; Average seizure score [16]: 3; Reduction [17]: 40%; Reduction [18]: 49%; Reduction [19]: 40%

**Q.** For COC(=O)C1C(=O)C=C(NCc2ccccc2)CC1C (stereo unspecified), which ED50 [20] is on record?
**A.** The ED50 was 42 mg/kg.

**Q.** And the Activity [21]?
**A.** Its Activity is 2.

**Q.** And the TD50 [22]?
**A.** The TD50 was greater than 500 mg/kg.

**Q.** What about the Activity [23] of the same molecule?
**A.** Its Activity is 0.

**Q.** What about the Activity [24] of the same molecule?
**A.** Its Activity is 0.

**Q.** And the Activity [25]?
**A.** The Activity was 2.

**Q.** And the Activity [26]?
**A.** The Activity was 0.

**Q.** And the Activity [27]?
**A.** Its Activity is 2.

**Q.** And the Average seizure score [28]?
**A.** Its Average seizure score is 2.6.

**Q.** And the selectivity ratio [29]?
**A.** Its selectivity ratio is greater than 11.9.

**Q.** And the Reduction [30]?
**A.** The Reduction was 47%.

**Q.** What about the Reduction [31] of the same molecule?
**A.** The Reduction was 40%.
